Reference: ChEMBL document CHEMBL4049392, “New azole derivatives showing antimicrobial effects and their mechanism of antifungal activity by molecular modeling studies” (Eur J Med Chem, 2017)
Values after ≈ are worked out from the molar mass of the structure shown.

What was measured:
Pichia kudriavzevii = assay: Anti-fungal activity against Candida krusei ATCC 6258 after 48 hrs by broth microdilution method; type: functional; conditions: ATCC 6258, 48 h
Procedure, shortened: (§1)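 CLSI broth microdilution in RPMI 1640 (with glutamine, without bicarbonate) buffered to pH 7.0 with MOPS. Inoculum was prepared from 24 h Sabouraud dextrose agar subcultures, final 0.5 to 2.5 10^3 cfu/mL. Twofold dilutions were made from DMSO stocks. Incubated 35 °C for 48 h. MIC was the lowest concentration with no visible growth; for the fluconazole reference, MIC was taken at about 80% growth inhibition versus control.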

Escherichia coli = assay: Antibacterial activity against Escherichia coli ATCC 25922 after 18 to 24 hrs by broth microdilution method; type: functional
Procedure, shortened: (§2)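 CLSI broth microdilution in Mueller Hinton broth, with inoculum from 24 h Mueller Hinton agar subcultures, final about 5 10^5 cfu/mL. Compounds were dissolved in DMSO and tested as twofold dilutions in wells. Plates were incubated at 35 °C for 18–24 h. MIC was read as the lowest concentration completely inhibiting visible growth. Ciprofloxacin was the reference.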

Pseudomonas aeruginosa = assay: Antibacterial activity against Pseudomonas aeruginosa ATCC 27853 after 18 to 24 hrs by broth microdilution method; type: functional; procedure, shortened: as §2
Enterococcus faecalis = assay: Antibacterial activity against Enterococcus faecalis ATCC 29212 after 18 to 24 hrs by broth microdilution method; type: functional; procedure, shortened: as §2
Staphylococcus aureus = assay: Antibacterial activity against Staphylococcus aureus ATCC 29213 after 18 to 24 hrs by broth microdilution method; type: functional; procedure, shortened: as §2
Candida albicans [1] = assay: Anti-fungal activity against Candida albicans ATCC 90028 after 48 hrs by broth microdilution method; type: functional; conditions: ATCC 90028, 48 h; procedure, shortened: as §1
Candida parapsilosis = assay: Anti-fungal activity against Candida parapsilosis ATCC 90018 after 48 hrs by broth microdilution method; type: functional; conditions: Lodderomyces parapsilosis, ATCC 90018, 48 h; procedure, shortened: as §1
Nakaseomyces glabratus = assay: Anti-fungal activity against drug-resistant Candida glabrata after 48 hrs by broth microdilution method; type: functional
Procedure, shortened: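 Clinical resistant C. glabrata isolate, stored frozen in glycerol and subcultured twice on Sabouraud dextrose agar. CLSI broth microdilution in RPMI 1640 (glutamine, no bicarbonate) buffered to pH 7.0 with MOPS. Inoculum from 24 h subcultures, final 0.5 to 2.5 x10^3 cfu/mL. DMSO-dissolved compounds in twofold dilutions, 35 C for 48 h. MIC is the lowest concentration giving complete visual growth inhibition; fluconazole reference read at about 80% inhibition.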

[2] = Cytotoxicity against human U937 cells assessed as cell viability at 10 to 100 ug/ml after 48 hrs by MTT assay relative to control; type: cell-based, U-937; conditions: read-out: Activity
Procedure, shortened: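 U937 human monocytic cells, 4 10^3 per well in RPMI-1640 with 10% FBS, L-glutamine, penicillin and streptomycin, at 37 °C and 5% CO2. Compounds in DMSO were added at five final concentrations for 48 h, in triplicate. MTT was added for 4 h, formazan was dissolved overnight in SDS/23% DMF, and OD was read at 570 nm. Results are % reduction in viable cells versus control.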

Candida albicans [3] = assay: Antibiofilm activity against Candida albicans SC5314 after 24 hrs by spectrophotometric method; type: functional
Procedure, shortened: (§3)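 Biofilms were grown on Calgary device pegs from a 10^6 cfu/mL inoculum for 24 h at 37 °C. Pegs were rinsed in saline, then challenged with twofold dilutions for 24 h at 35 °C. Biofilm was recovered by 5 min sonication into RPMI 1640 with 2% glucose and incubated overnight. OD was read at 550 nm plus visual turbidity. MBEC was the lowest concentration preventing regrowth. MBIC was the minimum concentration preventing initial biofilm formation, judged by visual turbidity.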

Candida albicans [4] = assay: Antibiofilm activity against Candida albicans SC5314 after 24 hrs by turbidity assay; type: functional; procedure, shortened: as §3

SMILES | MIC (Pichia kudriavzevii) [µg/mL] | MIC (Escherichia coli) [µg/mL] | MIC (Pseudomonas aeruginosa) [µg/mL] | MIC (Enterococcus faecalis) [µg/mL] | MIC (Staphylococcus aureus) [µg/mL] | MIC (Candida albicans [1]) [µg/mL] | MIC (Candida parapsilosis) [µg/mL] | MIC (Nakaseomyces glabratus) [µg/mL] | viability at 48 h [2] [%] | MBEC (Candida albicans [3]) [µg/mL] | MBIC (Candida albicans [4]) [µg/mL]
OC(Cn1ccnc1)c1ccccc1 (stereo not drawn) | 256 (≈ 1360 µM) | 512 (≈ 2720 µM) | 512 (≈ 2720 µM) | 512 (≈ 2720 µM) | 1020 (≈ 5440 µM) | 256 (≈ 1360 µM) | 256 (≈ 1360 µM) |  |  |  | 
OC(Cn1ccnc1)c1ccc(Cl)cc1 (stereo not drawn) | 256 (≈ 1150 µM) | 256 (≈ 1150 µM) | 256 (≈ 1150 µM) | 128 (≈ 575 µM) | 64 (≈ 287 µM) | 128 (≈ 575 µM) | 128 (≈ 575 µM) |  |  |  | 
CC(=O)OC(Cn1ccnc1)c1ccccc1.Cl (stereo not drawn) | 128 | 512 | 256 | 256 | 1020 | 128 | 64 |  |  |  | 
Cl.O=C(Cc1ccccc1)OC(Cn1ccnc1)c1ccc(Cl)cc1 (stereo not drawn) | 4 | 256 | 256 | 256 | 16 | 0.5 | 2 | 4 | 70 to 80 |  | 
Cl.O=C(OC(Cn1ccnc1)c1ccc(Cl)cc1)c1ccc(-c2ccccc2)cc1 (stereo not drawn) | 4 | 512 | 256 | 256 | 512 | 0.25 | 0.25 | 4 | 70 to 80 | 512 | 4
CCCC(CCC)C(=O)OC(Cn1ccnc1)c1ccc(Cl)cc1.Cl (stereo not drawn) | 64 | 512 | 256 | 32 | 1020 | 128 | 64 |  |  |  | 
CC(=O)CCC(=O)OC(Cn1ccnc1)c1ccc(Cl)cc1.Cl (stereo not drawn) | 32 | 512 | 256 | 256 | 512 | 64 | 16 |  |  |  | 
Cl.O=C(Cc1ccccc1)OC(Cn1ccnc1)c1ccccc1 (stereo not drawn) | 128 | 512 | 128 | 64 | 128 | 64 | 32 |  |  |  | 
CCCCC(=O)OC(Cn1ccnc1)c1ccc(Cl)cc1.Cl (stereo not drawn) | 8 | 512 | 256 | 128 | 32 | 0.5 | 0.5 | 0.25 | 70 to 80 | 1024 | 8
CC(=O)CCC(=O)OC(Cn1ccnc1)c1ccccc1.Cl (stereo not drawn) | 256 | 512 | 256 | 128 | 512 | 256 | 256 |  |  |  | 
CCC(=O)OC(Cn1ccnc1)c1ccccc1.Cl (stereo not drawn) | 32 | 512 | 256 | 128 | 1020 | 64 | 8 |  |  |  | 
Cl.O=C(CCC(=O)c1ccccc1)OC(Cn1ccnc1)c1ccccc1 (stereo not drawn) | 128 | 512 | 256 | 64 | 128 | 16 | 32 |  |  |  | 
C/C=C/C=C/C(=O)OC(Cn1ccnc1)c1ccccc1.Cl (stereo not drawn) | 32 | 512 | 256 | 64 | 512 | 32 | 8 |  |  |  | 
Cl.O=C(CCC(=O)c1ccccc1)OC(Cn1ccnc1)c1ccc(Cl)cc1 (stereo not drawn) | 16 | 256 | 256 | 256 | 8 | 4 | 4 | 32 | 70 to 80 |  | 
CCCC(=O)OC(Cn1ccnc1)c1ccccc1.Cl (stereo not drawn) | 32 | 512 | 256 | 128 | 512 | 64 | 16 |  |  |  | 
CCCCC(=O)OC(Cn1ccnc1)c1ccccc1.Cl (stereo not drawn) | 32 | 512 | 256 | 128 | 256 | 8 | 8 | 32 |  |  | 

SMILES | MIC (Pichia kudriavzevii) [µg/mL] | MIC (Escherichia coli) [µg/mL] | MIC (Pseudomonas aeruginosa) [µg/mL] | MIC (Enterococcus faecalis) [µg/mL] | MIC (Staphylococcus aureus) [µg/mL] | MIC (Candida albicans [1]) [µg/mL] | MIC (Candida parapsilosis) [µg/mL] | MIC (Nakaseomyces glabratus) [µg/mL] | viability at 48 h [2] [%] | MBEC (Candida albicans [3]) [µg/mL] | MBIC (Candida albicans [4]) [µg/mL]
Cl.O=C(OC(Cn1ccnc1)c1ccccc1)C1CCCCC1 (stereo not drawn) | 128 | 512 | 256 | 32 | 64 | 16 | 16 |  |  |  | 
CCC(=O)OC(Cn1ccnc1)c1ccc(Cl)cc1.Cl (stereo not drawn) | 32 | 512 | 256 | 256 | 256 | 4 | 4 | 32 | 70 to 80 |  | 
Cl.O=C(OC(Cn1ccnc1)c1ccccc1)c1ccccc1 (stereo not drawn) | 64 | 256 | 256 | 64 | 64 | 32 | 32 | > 32 |  |  | 
Cl.O=C(OC(Cn1ccnc1)c1ccc(Cl)cc1)c1ccccc1 (stereo not drawn) | 32 | 512 | 256 | 512 | 128 | 4 | 2 | 16 | 70 to 80 |  | 
Cl.O=C(/C=C/c1ccccc1)OC(Cn1ccnc1)c1ccc(Cl)cc1 (stereo not drawn) | 16 | 512 | 256 | 256 | 1020 | 4 | 2 | 2 | 70 to 80 |  | 
Cl.O=C(CCCc1ccccc1)OC(Cn1ccnc1)c1ccc(Cl)cc1 (stereo not drawn) | 8 | 512 | 512 | 128 | 128 | 2 | 2 | 8 | 70 to 80 |  | 
CC(C)CC(=O)OC(Cn1ccnc1)c1ccc(Cl)cc1.Cl (stereo not drawn) | 4 | 512 | 256 | 128 | 32 | 0.25 | 0.25 | 1 | 70 to 80 | 1024 | 8
CC(C)CC(=O)OC(Cn1ccnc1)c1ccccc1.Cl (stereo not drawn) | 32 | 512 | 256 | 128 | 256 | 2 | 2 | > 32 |  |  | 
C/C=C/C=C/C(=O)OC(Cn1ccnc1)c1ccc(Cl)cc1.Cl (stereo not drawn) | 8 | 512 | 256 | 128 | 16 | 0.5 | 1 | 4 | 70 to 80 | 1024 | 8
CC(=O)OC(Cn1ccnc1)c1ccc(Cl)cc1.Cl (stereo not drawn) | 32 | 512 | 256 | 256 | 256 | 64 | 8 |  |  |  | 
CCCC(CCC)C(=O)OC(Cn1ccnc1)c1ccccc1.Cl (stereo not drawn) | 32 | 512 | 256 | 32 | 16 | 32 | 32 | > 32 |  |  | 
Cl.O=C(OC(Cn1ccnc1)c1ccc(Cl)cc1)C1CCCCC1 (stereo not drawn) | 8 | 256 | 1020 | 512 | 256 | 1 | 1 | 0.5 | 70 to 80 | 512 | 8
Cl.O=C(CCCc1ccccc1)OC(Cn1ccnc1)c1ccccc1 (stereo not drawn) | 32 | 1020 | 256 | 128 | 8 | 4 | 4 | > 32 |  |  | 
O=C(O)c1cn(C2CC2)c2cc(N3CCNCC3)c(F)cc2c1=O [CIPROFLOXACIN] |  | 0.005 (≈ 0.0151 µM) | 1.5 (≈ 4.53 µM) | 1.5 (≈ 4.53 µM) | 0.5 (≈ 1.51 µM) |  |  |  |  |  | 
OC(Cn1cncn1)(Cn1cncn1)c1ccc(F)cc1F [FLUCONAZOLE] | 16 (≈ 52.2 µM) |  |  |  |  | 0.25 (≈ 0.816 µM) | 0.25 (≈ 0.816 µM) | 32 (≈ 104 µM) |  |  | 
